As usually defined, the IC50 is the concentration that inhibits the measured activity by half. Usually inhibition stands for the relative decrease from the control value, in per cent. As a reminder, the EC50 is the concentration that produces a half-maximal response. As a reminder, the efflux ratio is the permeability from basolateral to apical divided by that in the opposite direction, in the common usage.

These results are taken from ChEMBL document CHEMBL4680220, “Synthesis and biological evaluation of acridine-based histone deacetylase inhibitors as multitarget agents against Alzheimer's disease” (Eur J Med Chem, 2020).

The structures appear in SMILES notation.

One data set concerns the target Histone deacetylase 4 (Homo sapiens, UniProt P56524). The data set can be described thus: Inhibition of recombinant human N-terminal GST-tagged/C-terminal His-tagged HDAC4 (627 to 1084 residues) expressed in baculovirus expression system using Boc-Lys(TFA)-AMC as substrate preincubated for 5 mins followed by substrate addition and measured after 30 mins by fluorescence assay.

The target in data set [1] is T1, Amyloid-beta precursor protein (Homo sapiens, UniProt P05067). The data set can be described thus: Disaggregation of self-induced amyloid beta (1 to 42) (unknown origin) preformed fibrils at 10 uM measured after 24 hrs by thioflavin-T fluorescence assay relative to control. The method in brief: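 Aβ1-42 (10 µM) with 10 µM ThT and 1 mM EDTA in 50 mM phosphate buffer (150 mM NaCl, pH 7.4) pre-aggregated 24 h at 37 °C, 700 rpm; fluorescence read (ex 440/em 486 nm). Compound then added and incubated a further 24 h at 37 °C before re-reading. Disaggregation = (first − second reading)/first reading. Triplicate.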
T1 sequence (P05067 whole entry): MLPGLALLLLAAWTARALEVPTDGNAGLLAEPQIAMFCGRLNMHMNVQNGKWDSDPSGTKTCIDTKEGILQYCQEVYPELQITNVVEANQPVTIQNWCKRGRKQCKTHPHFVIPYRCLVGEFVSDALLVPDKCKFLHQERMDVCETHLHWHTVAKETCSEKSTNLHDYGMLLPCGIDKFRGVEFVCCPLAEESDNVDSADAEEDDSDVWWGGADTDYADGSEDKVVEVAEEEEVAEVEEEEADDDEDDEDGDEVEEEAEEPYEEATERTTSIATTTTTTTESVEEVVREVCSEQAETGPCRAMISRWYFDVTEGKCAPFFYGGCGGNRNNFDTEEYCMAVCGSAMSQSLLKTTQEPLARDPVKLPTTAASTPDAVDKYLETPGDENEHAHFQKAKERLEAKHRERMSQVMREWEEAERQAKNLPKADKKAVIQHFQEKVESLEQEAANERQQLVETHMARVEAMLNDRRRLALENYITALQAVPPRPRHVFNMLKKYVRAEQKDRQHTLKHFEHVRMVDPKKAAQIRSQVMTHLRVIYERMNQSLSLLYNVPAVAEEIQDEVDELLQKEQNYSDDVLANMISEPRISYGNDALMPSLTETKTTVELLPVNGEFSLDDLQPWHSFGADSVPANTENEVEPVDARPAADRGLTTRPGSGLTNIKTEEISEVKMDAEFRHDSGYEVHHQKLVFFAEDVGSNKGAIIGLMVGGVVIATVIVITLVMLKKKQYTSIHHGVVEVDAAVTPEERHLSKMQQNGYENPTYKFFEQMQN

Another data set deals with Histone deacetylase 9 (Homo sapiens, UniProt Q9UKV0). The data set can be described thus: Inhibition of recombinant human C-terminal His-tagged HDAC9 (604 to 1066 residues) expressed in baculovirus infected Sf9 cells using fluorogenic HDAC 2A substrate preincubated for 5 mins followed by substrate addition and measured after 30 mins by fluorescence assay.
Data set [2] deals with Class 1 histone deacetylase (Homo sapiens, UniProt Q13547+O15379+Q92769+Q9BY41). The data set can be described thus: Inhibition of Class 1 HDAC in […] cells assessed as increase in acetylated Histone H3 level measured after 24 hrs by Western blot analysis. It is filed as cell-based. To be noted: for inhibition: Mus musculus. (Immunoblotting shows a protein as a band on a membrane.)
Class 1 histone deacetylase, sequence (O15379 whole entry, looked up): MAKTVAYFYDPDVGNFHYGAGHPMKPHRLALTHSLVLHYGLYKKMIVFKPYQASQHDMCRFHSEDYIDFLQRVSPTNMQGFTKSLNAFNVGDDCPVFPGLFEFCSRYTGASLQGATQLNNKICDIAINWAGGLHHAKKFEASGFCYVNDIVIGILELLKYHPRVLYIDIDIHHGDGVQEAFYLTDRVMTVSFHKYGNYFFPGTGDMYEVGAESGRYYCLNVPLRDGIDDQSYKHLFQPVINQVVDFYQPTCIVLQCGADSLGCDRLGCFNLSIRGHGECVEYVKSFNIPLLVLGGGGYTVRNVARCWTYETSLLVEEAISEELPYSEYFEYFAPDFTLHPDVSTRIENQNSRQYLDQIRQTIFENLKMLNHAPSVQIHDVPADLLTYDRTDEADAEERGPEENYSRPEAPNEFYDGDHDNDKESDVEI
Class 1 histone deacetylase, sequence (Q13547 whole entry, looked up): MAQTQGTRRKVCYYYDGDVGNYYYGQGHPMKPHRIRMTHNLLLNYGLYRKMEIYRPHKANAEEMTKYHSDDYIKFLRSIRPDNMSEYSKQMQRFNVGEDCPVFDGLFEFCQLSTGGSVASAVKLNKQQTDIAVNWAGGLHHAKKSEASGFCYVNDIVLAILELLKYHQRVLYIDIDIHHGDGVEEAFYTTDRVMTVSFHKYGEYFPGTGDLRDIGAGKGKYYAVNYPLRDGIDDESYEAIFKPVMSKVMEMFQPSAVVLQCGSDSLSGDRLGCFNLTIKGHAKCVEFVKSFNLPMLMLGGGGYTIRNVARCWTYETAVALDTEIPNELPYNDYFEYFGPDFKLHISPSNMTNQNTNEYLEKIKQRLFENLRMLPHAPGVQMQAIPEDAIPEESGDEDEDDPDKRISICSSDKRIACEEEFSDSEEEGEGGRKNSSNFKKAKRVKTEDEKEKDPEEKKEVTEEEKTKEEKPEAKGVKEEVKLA
Class 1 histone deacetylase, sequence (Q92769 whole entry, looked up): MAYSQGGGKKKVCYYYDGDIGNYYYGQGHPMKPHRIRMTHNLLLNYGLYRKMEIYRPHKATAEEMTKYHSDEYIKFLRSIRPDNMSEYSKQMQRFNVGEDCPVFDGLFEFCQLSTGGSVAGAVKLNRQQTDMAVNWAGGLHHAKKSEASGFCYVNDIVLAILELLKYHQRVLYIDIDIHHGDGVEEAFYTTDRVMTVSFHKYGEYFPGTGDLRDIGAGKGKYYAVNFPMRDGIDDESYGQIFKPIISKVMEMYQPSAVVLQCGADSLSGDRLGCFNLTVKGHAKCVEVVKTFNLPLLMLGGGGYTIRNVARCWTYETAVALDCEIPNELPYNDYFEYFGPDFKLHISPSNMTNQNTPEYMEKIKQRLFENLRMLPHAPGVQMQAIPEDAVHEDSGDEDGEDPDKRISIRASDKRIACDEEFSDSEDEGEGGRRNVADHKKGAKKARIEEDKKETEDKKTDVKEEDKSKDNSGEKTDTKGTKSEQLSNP
Class 1 histone deacetylase, sequence (Q9BY41 whole entry, looked up): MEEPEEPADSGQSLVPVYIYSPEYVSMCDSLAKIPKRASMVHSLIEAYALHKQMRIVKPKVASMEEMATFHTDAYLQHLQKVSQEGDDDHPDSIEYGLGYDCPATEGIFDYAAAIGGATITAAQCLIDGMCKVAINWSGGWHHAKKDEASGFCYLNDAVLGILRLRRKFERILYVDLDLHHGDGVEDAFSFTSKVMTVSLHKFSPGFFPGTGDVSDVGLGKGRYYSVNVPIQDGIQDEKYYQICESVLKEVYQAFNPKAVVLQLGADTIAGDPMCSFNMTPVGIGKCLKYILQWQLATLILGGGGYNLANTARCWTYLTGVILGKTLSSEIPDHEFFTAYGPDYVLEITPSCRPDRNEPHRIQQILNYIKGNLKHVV

The target of the next data set is Histone deacetylase 5 (Homo sapiens, UniProt Q9UQL6). The data set can be described thus: Inhibition of recombinant human C-terminal His-tagged HDAC5 (656 to 1122 residues) expressed in baculovirus infected Sf9 insect cells using fluorogenic HDAC 2A substrate preincubated for 5 mins followed by substrate addition and measured after 30 mins by fluorescence assay.
Histone deacetylase 5, sequence (Q9UQL6 whole entry, the tested form may be a part): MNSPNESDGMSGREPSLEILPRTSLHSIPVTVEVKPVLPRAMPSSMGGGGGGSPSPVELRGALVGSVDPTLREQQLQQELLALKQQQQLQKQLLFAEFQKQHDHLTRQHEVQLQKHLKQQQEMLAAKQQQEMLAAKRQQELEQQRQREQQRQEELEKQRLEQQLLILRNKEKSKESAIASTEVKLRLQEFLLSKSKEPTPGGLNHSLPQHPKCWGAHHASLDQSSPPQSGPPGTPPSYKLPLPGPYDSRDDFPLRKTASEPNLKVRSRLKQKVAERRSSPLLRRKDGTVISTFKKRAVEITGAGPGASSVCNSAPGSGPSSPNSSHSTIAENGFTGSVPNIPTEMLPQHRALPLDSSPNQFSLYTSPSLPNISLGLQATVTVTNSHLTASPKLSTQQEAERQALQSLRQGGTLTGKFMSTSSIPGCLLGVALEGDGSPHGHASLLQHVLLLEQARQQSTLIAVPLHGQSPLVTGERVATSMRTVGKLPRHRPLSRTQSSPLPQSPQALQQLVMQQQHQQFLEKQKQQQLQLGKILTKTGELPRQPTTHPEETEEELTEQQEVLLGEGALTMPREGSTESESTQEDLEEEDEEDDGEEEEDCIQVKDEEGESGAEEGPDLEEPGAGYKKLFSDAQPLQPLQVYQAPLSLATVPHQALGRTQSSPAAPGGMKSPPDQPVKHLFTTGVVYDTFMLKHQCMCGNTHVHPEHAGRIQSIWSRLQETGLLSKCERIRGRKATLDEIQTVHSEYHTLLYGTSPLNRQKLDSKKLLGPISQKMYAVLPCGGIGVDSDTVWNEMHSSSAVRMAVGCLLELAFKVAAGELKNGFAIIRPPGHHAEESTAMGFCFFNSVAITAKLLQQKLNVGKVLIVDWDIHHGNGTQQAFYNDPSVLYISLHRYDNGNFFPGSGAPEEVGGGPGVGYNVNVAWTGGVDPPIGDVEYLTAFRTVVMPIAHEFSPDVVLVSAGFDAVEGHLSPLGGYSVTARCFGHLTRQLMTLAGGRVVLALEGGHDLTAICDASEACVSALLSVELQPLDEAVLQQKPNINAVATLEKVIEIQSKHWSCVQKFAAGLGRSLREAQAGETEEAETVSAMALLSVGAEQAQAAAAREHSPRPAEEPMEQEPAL

In data set [3] the target is T1, Amyloid-beta precursor protein. The data set can be described thus: Inhibition of amyloid beta (1 to 42) (unknown origin) self aggregation after 24 hrs by thioflavin-T fluorescence method. In short, it runs like this:
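ThT aggregation assay. Compound at varying concentrations combined with 10 µM Aβ1-42 (1 mM DMSO stock), 10 µM ThT, 1 mM EDTA in 50 mM phosphate buffer (150 mM NaCl, pH 7.4). Incubated 24 h at 37 °C with shaking at 700 rpm; fluorescence ex 440/em 486 nm. 0.1% DMSO wells = 100% aggregation; compound wells without Aβ = background. IC50 from triplicates.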

The target in a further data set is T2, Histone deacetylase 7 (Homo sapiens, UniProt Q8WUI4).
T2 sequence (Q8WUI4 whole entry): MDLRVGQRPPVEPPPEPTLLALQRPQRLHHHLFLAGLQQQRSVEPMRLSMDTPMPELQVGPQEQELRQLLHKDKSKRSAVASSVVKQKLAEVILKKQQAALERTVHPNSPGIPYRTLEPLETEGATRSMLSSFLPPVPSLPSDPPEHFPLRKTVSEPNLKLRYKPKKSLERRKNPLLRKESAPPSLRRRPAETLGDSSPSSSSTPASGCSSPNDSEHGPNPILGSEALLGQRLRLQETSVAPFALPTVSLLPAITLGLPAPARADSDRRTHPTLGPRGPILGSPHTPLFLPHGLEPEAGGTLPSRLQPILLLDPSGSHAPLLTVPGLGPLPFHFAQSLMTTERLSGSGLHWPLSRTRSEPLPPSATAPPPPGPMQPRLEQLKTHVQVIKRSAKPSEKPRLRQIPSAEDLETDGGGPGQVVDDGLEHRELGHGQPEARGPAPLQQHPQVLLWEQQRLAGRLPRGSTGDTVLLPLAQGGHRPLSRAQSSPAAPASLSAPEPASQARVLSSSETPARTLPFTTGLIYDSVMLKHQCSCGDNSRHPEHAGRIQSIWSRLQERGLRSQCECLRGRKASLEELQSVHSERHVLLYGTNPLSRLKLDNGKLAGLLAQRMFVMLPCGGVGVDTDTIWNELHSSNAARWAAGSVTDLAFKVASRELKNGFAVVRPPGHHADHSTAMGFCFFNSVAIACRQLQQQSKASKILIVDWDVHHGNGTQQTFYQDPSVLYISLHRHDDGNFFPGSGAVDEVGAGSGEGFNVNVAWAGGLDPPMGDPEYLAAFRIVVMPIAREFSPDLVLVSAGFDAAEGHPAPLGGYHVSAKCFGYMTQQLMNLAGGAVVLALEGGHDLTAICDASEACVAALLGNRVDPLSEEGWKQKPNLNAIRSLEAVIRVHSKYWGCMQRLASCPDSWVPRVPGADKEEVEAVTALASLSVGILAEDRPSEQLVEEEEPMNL
The data set can be described thus: Inhibition of recombinant human N-terminal GST-tagged HDAC7 (518 to end residues) expressed in baculovirus infected Sf9 cells using fluorogenic HDAC 2A substrate preincubated for 5 mins followed by substrate addition and measured after 30 mins by fluorescence assay.

The test system of a further data set is Hippocampal neurone. The data set can be described thus: Induction of neurite outgrowth in Sprague-Dawley rat primary hippocampal neurons assessed as increase in length of axonal neurite incubated for 3 days by DAPI staining based immunofluorescence microscopic analysis. It is filed as functional. To be noted: time 3.0 day. In short, it runs like this: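 Primary hippocampal neurons from embryonic Sprague-Dawley rats, plated on poly-D-lysine and kept in B27-neurobasal medium. Treated with DMSO or compound from DIV3 for three days, fixed at DIV6 in 4% paraformaldehyde. Axons stained with anti-tau, dendrites with anti-MAP2, nuclei with DAPI; fluorescence microscopy. At least 20 neurons traced for number and length of primary, secondary and tertiary neurites.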

The subject of the next data set is MDR1. The data set can be described thus: Efflux ratio of apparent permeability across basolateral to apical side over apical to basolateral side in MDCK-MDR1 cells at 5 uM measured after 2 hrs by LC-MS/MS analysis. Type of data set: ADME, cell-based, Canis lupus familiaris. Particulars: dog. The method in brief: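 MDR1-MDCK monolayers grown to confluence on collagen-coated microporous membranes. Test article dosed at 5 µM apical (A-to-B) or basolateral (B-to-A) in HBSS with 10 mM HEPES, 15 mM glucose, pH 7.4; receiver buffer has 1% BSA. 37 °C, 5% CO2; donor and receiver sampled at 120 min, quantified by LC-MS/MS (ESI). Duplicate determinations; lucifer yellow flux checks monolayer integrity. Efflux ratio = Papp(B-A)/Papp(A-B).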

Histone deacetylase 4, sequence (P56524 whole entry, the tested form may be a part): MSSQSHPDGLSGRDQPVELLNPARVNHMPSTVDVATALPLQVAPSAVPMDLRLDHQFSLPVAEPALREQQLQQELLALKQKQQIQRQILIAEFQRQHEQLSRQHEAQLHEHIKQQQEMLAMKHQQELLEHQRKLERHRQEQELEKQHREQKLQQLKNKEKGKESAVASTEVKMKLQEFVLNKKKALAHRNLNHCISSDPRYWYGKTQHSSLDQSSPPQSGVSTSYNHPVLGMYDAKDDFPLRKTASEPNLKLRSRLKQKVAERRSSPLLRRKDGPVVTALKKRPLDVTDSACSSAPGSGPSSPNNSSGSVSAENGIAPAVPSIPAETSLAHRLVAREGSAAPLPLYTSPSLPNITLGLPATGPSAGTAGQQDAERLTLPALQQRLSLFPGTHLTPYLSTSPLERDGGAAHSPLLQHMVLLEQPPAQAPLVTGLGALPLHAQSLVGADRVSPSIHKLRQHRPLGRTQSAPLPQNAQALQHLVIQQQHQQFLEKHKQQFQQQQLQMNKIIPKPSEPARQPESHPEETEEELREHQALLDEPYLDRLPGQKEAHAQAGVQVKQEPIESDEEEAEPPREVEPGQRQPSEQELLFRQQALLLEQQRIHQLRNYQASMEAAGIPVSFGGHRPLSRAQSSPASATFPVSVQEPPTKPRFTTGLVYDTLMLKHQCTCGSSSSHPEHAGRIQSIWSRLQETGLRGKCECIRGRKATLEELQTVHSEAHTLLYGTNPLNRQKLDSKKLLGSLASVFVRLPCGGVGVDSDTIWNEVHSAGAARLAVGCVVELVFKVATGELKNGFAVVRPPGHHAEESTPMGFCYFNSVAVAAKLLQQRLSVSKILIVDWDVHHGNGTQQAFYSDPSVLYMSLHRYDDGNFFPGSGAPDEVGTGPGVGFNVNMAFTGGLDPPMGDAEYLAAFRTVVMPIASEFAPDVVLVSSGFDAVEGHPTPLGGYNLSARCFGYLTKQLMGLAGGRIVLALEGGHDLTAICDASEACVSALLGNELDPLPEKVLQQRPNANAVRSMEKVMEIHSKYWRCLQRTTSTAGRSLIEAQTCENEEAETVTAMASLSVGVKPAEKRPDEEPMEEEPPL

With `O=C(NO)c1ccc(Nc2c3ccccc3nc3ccccc23)cc1`, the IC50 at Histone deacetylase 4 turned out to be 2.24 µM; at Histone deacetylase 9, 0.57 µM; on Histone deacetylase 5, 0.85 µM; in data set [3], 3 µM. The inhibition is 41% in data set [1] and “Dose-dependent effect” in data set [2]. Besides, in data set [2], the EC50 is 7.96 µM.

For the compound `O=C(NO)c1ccc(Nc2c3ccccc3nc3ccc(Br)cc23)cc1`, the IC50 on Histone deacetylase 4 was found to be 7.85 µM; at Histone deacetylase 7, 9.13 µM; on Histone deacetylase 9, 5.51 µM; on Histone deacetylase 5, 7.19 µM; in data set [3] it was 1.1 µM. Also, the inhibition in data set [1] is 70%; in data set [2], “Dose-dependent effect”. The EC50 in data set [2] is 0.58 µM. Also, the Activity result with Hippocampal neurone is “Dose-dependent effect”. Moreover, in the data set with MDR1, the efflux ratio at 2 h, 5 µM was 7.42.
